Source: PubChem (several laboratories)
mABHD4 FP = inhibitors of mouse ABHD4; Q8VD66; purified mABHD4, FP-Rh probe fluorescence polarization; inhibition, % at 8.92 µM; actives 0.54% (n = 370,000);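 active = inhibition exceeding the mean over every tested compound plus 3 SD, cut at about 30% in these data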;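 also: 0% = plate median of compound wells and 100% = S159A mutant with DMSO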
Target sequence (Q8VD66 whole entry, looked up): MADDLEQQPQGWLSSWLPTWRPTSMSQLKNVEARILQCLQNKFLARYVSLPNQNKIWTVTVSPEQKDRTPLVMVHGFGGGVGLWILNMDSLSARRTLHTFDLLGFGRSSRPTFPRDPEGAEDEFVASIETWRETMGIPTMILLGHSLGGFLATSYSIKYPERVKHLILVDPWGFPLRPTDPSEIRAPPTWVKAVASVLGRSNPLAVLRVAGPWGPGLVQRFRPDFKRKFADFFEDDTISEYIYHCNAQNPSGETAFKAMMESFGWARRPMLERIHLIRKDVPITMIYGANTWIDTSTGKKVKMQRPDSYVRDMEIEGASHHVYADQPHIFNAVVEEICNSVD
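Material: mouse ABHD4 enzyme, wild type; Benchmarks: S159A mutant high control, sample median low control; Buffer or medium: HEPES pH 7.0, NaCl, Pluronic buffer; Signal: fluorescence polarization; Read-out: percent inhibition of probe binding, normalized to plate controls; Timing: pre-incubation 45 min, probe exposure 60 min, at 25 °C; Dosing: 8.92 µM, single dose.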
TCR CD3 inh = human TCR-CD3 binding inhibition; TAMRA-labeled TCR probe fluorescence, biochemical; inhibition, % at 9.4 µM; actives 0.37% (n = 360,000); AID 651800;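 also: recombinant mutant TCR 2C K166C tagged with TAMRA read by polarization; 0% = receptor in buffer alone and 100% = receptor with positive control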
HTRA1 inh = inhibitors of human serine peptidase HTRA1; recombinant HTRA1, FP-rhodamine activity-based probe, fluorescence polarization; inhibition, % at 5.96 µM; actives 0.5% (n = 340,000); AID 504803; in the data active = inhibition above about 36%;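 also: 0% = enzyme with DMSO and 100% = wells lacking enzyme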
SIAE primary = blocks human sialic acid acetylesterase; AID 1053197; actives 0.69% (n = 370,000); SIAE FP-Rh probe binding, fluorescence polarization; inhibition, % at 9.66 µM;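 active = inhibition above a cutoff: mean of compounds within the control limits plus 3 SD of those, cut at about 17% in these data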;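 also: 0% = plate median of compound wells and 100% = probe without SIAE protein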
ARNT-TACC3 inh = disruptors of human ARNT/TACC3 interaction; inhibition, % at 9.99 µM; AID 623870; AlphaScreen His-ARNT PAS-B/GST-TACC3 binding, luminescence; TACC3 fragment carries E629A point mutation; Q9Y6A5; actives 0.66% (n = 390,000);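 active = mean inhibition of replicates at least 50% and at least half of replicates each reaching 50%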;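 also: 0% = complete ARNT plus TACC3 wells and 100% = ARNT alone without TACC3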
HTRA1 inh conf = HTRA1 (human) inhibition, confirmation. shares compounds with HTRA1 inh. AID 540248. recombinant HTRA1, FP-rhodamine activity-based probe, fluorescence polarization. actives 66% (n = 1,600). inhibition, % at 5.96 µM;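 active = mean inhibition over three repeats above a set limit taken from the earlier primary screen, cut at about 37% in these data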;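 also: 0% = HTRA1 with DMSO and 100% = wells lacking HTRA1; inhibitors block probe binding so polarization drops and inhibition rises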
ARNT Alpha ctr = AlphaScreen artifact in ARNT/TACC3 counter-screen | actives 50% (n = 1,200) | AC50, µM (highest dose often 68 µM), for inactives: at the highest dose activity change, negative = signal decrease | shares compounds with ARNT-TACC3 inh | His-ARNT PASB-GST AlphaScreen artifact counter-screen, luminescence;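 active = every separate test run was called active for a drop in luminescence, with AC50 within twice the top valid dose, actives reach about 71 µM in these data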
BSA probe FL = interferes with TAMRA-BSA probe, flagging TCR-CD3 hits; shares compounds with TCR CD3 inh; TAMRA-labeled BSA probe fluorescence counterscreen; inhibition, % at 9.4 µM; AID 652035; actives 10% (n = 1,200); in the data active = inhibition above about 23%;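 also: 0% = buffer low control and 100% = reference high control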
TCR-CD3 conf = confirmation of human TCR-CD3 interaction inhibitors | shares compounds with TCR CD3 inh | TAMRA-labeled TCR probe fluorescence binding assay | inhibition, % at 9.4 µM | actives 48% (n = 1,200)
Active calls of the source: *; . = no result given. Hits are enriched below; roughly 1.8% of the tested compounds scored in any of these assays. Rule as the data show it, unless noted: active = inhibition above about 19%; inactive = the rest.

SMILES	mABHD4 FP	TCR CD3 inh	HTRA1 inh	SIAE primary	ARNT-TACC3 inh	HTRA1 inh conf	BSA probe FL	TCR-CD3 conf	others
CN(C)C(=O)C[C@H]1C=C[C@H](NC(=O)NC2CCCC2)[C@@H](CO)O1	.	.	.	.	1	.	.	.
C/C(=N\NC(=O)c1ccc(-c2ccccc2)cc1)C1C(=O)c2ccccc2C1=O	22	29*	36*	9	-7	58*	-7	38*
O=C(NNc1ccnc2cc(Cl)ccc12)C1CCCCC1	-1	-3	7	-2	-1	.	.	.
COCC(=O)N(C)C[C@H]1Oc2cc(-c3cccnc3)ccc2S(=O)(=O)N([C@H](C)CO)C[C@@H]1C	.	.	.	.	-10	.	.	.
COCC(=O)Nc1ccc2c(c1)OC[C@@H](C)N(C(=O)c1ccncc1)C[C@H](C)[C@H](OC)CN(C)C2=O	.	.	.	.	-9	.	.	.
Clc1ccc(CNc2ncccn2)cc1	-3	-5	6	-6	5	.	.	.
C[C@H](CO)N1C[C@H](C)[C@H](CN(C)Cc2ccccn2)Oc2ncc(-c3ccc(F)cc3)cc2C1=O	.	.	.	.	11	.	.	.
O=C(CN1C(=O)NC2(CCCCCCC2)C1=O)NCc1ccccc1Cl	-3	0	2	1	-4	.	.	.
CCc1ccccc1NC(=O)CN(C)C(=O)CSc1nnc(Nc2cccc(C)c2C)s1	3	3	-3	6	0	.	.	.
CCOc1ccc(NC(=S)NS(=O)(=O)c2cc(Br)ccc2OCC)cc1	2	2	.	1	.	.	.	.
O=C(N/N=C/c1ccc(O)c(O)c1)N/N=C/c1ccc(O)c(O)c1	27	65*	38*	-12	21	19	-13	81*
C/C(CC(=O)Nc1ccccn1)=N\NC(=O)c1ccccc1O	17	45*	56*	11	.	26	23*	37*
Nc1ncnc(Oc2cccc3cccnc23)c1[N+](=O)[O-]	-7	-5	40*	-3	51*	34	.	.	ARNT Alpha ctr=-29%
O=C(NC(=S)NNC(=O)c1ccccc1O)c1cccnc1	12	29*	49*	1	67*	63*	-2	31*
COc1ccc(C)cc1NC(=O)NNC(=O)c1cc2ccccc2cc1O	5	22*	42*	5	-2	35	-2	26*
O=C(NC(=S)NNC(=O)c1ccccc1O)c1ccco1	24	25*	39*	10	-3	67*	-9	19
CC(=O)NC(C)c1cc(Cl)c2cccnc2c1O (stereo unspecified)	4	-1	41*	1	52*	52*	.	.	ARNT Alpha ctr=36µM*
O=C(C[C@@H]1C=C[C@@H](NS(=O)(=O)c2ccc(F)cc2)[C@H](CO)O1)N1CCN(c2ccccc2)CC1	.	.	.	.	33	.	.	.
Oc1ccc(CN2CCc3ccccc3C2)c2cccnc12	5	2	59*	5	67*	65*	.	.	ARNT Alpha ctr=3.7µM*
O=C(Oc1c(CN2CCOCC2)cc(Cl)c2cccnc12)c1cccs1	7	-8	44*	9	65*	11	.	.	ARNT Alpha ctr=-21%
Cc1ccc(-n2c(C)cc(/C([O-])=C(/C(=S)Nc3ccc(F)c(Cl)c3)[n+]3ccccc3)c2C)cc1	10	-18	28	-3	-4	.	.	.
Cc1cc(C)c(C)c(S(=O)(=O)N2CCC(C(=O)NNC(=O)c3ccccc3O)CC2)c1C	7	32*	46*	0	10	48*	-6	22*
FC(F)(F)c1cnc(NNC(=S)Nc2ccc(Cl)cc2)c(Cl)c1	14	-2	49*	8	27	54*	.	.
CCCCC(=O)NC(c1ccc(N(C)C)cc1)c1ccc2cccnc2c1O (stereo unspecified)	20	3	46*	14	60*	61*	.	.	ARNT Alpha ctr=11µM*
CCCNC(=O)Nc1ccc2c(c1)C(=O)N(C)C[C@@H](OC)[C@@H](C)CN(C(C)=O)[C@H](C)CO2	.	.	.	.	0	.	.	.
SMILES	mABHD4 FP	TCR CD3 inh	HTRA1 inh	SIAE primary	ARNT-TACC3 inh	HTRA1 inh conf	BSA probe FL	TCR-CD3 conf	others
COC(=O)C[C@H]1C[C@H]2c3cc(N(C)C)ccc3O[C@H]2[C@H](CO)O1	.	.	.	.	34	.	.	.
O=C1OC(Nc2cc(Br)cc3cccnc23)c2ccccc21 (stereo unspecified)	88*	37*	45*	34*	31	13	7	7
COc1cccc(/C=C2/SC(=S)N(CC(=O)NNC(=O)c3ccccc3O)C2=O)c1	-6	25*	46*	-81	3	8	-6	46*
CCC(=O)NC(C)c1cc(Cl)c2cccnc2c1O (stereo unspecified)	-1	4	48*	8	61*	82*	.	.	ARNT Alpha ctr=43µM*
C/C(=N\Nc1nc(-c2ccccn2)nc2ccccc12)c1ccc(F)cc1	.	.	-1	.	5	.	.	.
COCC(=O)N1C[C@@H](C)[C@@H](OC)CN(C)C(=O)c2cc(NC(=O)Nc3cccc(F)c3)ccc2OC[C@@H]1C	.	.	.	.	0	.	.	.
C=CCn1c(SCC(=O)c2ccc(O)c(O)c2)nnc1-c1cccc(OC)c1	25	20*	38*	1	-2	67*	-7	17
CC1CCCCC1NC(=O)CN1C(=O)c2ccccc2S1(=O)=O (stereo unspecified)	10	2	-6	1	-2	.	.	.
CCN(CC)S(=O)(=O)c1cc(Cl)ccc1OC	-2	9	-4	-2	-1	.	.	.
Cc1ccccc1C(=O)N1CCN(c2ccc(NC(=O)c3cccnc3Cl)cc2)CC1	2	3	1	-1	11	.	.	.
COc1cc(C2C3=C(CC(C)(C)CC3=O)NC3=C2C(=O)c2ccccc23)ccc1O (stereo unspecified)	19	7	18	16	7	.	.	.
CN(C)c1nc(-c2ccccn2)nnc1-c1ccccc1	2	-3	52*	2	64*	57*	.	.	ARNT Alpha ctr=1.1µM*
C[C@@H]1CN([C@@H](C)CO)S(=O)(=O)c2ccc(C#CC3CC3)cc2O[C@@H]1CN(C)C(=O)c1ccncc1	.	.	.	.	-2	.	.	.
Cc1cc(/C=C2/NC(=O)N(Cc3ccccc3F)C2=O)c(C)n1C	7	-2	13	2	6	.	.	.
